Screening results deposited in PubChem BioAssay by several laboratories.
FAK blocker: FAK (human) kinase inhibition; Q05397; biochemical FAK kinase activity assay; inhibition, %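 (tested at 7 µM)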; actives 0.84% (n = 97,000); AID 727; in the data active means inhibition above about 19%
Target sequence (Q05397 whole entry, looked up): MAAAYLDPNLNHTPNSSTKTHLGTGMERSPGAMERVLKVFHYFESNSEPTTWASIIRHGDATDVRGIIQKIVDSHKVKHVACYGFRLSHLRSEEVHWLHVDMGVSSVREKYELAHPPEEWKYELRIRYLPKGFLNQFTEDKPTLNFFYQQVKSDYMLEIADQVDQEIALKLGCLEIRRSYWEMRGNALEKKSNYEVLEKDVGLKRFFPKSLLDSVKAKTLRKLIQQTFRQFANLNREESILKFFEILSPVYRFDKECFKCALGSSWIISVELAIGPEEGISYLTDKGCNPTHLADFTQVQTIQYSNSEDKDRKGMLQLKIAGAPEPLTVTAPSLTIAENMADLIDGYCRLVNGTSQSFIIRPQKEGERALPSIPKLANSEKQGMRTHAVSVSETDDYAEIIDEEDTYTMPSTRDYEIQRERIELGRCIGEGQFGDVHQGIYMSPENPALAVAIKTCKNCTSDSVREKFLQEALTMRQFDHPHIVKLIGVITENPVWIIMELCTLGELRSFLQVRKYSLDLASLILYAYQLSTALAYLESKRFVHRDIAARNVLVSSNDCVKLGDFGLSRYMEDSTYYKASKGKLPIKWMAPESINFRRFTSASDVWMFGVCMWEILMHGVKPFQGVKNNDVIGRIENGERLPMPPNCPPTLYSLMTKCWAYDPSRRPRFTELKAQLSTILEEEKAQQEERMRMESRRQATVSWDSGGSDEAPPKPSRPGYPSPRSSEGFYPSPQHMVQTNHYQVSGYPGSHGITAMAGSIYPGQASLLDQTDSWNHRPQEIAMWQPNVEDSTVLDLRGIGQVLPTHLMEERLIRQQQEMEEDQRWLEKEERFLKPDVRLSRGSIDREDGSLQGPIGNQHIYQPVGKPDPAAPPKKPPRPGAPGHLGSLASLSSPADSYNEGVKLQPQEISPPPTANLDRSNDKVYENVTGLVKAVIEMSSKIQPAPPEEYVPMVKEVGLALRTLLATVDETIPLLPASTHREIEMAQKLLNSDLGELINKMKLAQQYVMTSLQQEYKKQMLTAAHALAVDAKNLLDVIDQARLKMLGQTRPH
Rev-RRE block: inhibitors of HIV-1 Rev-RRE RNA interaction; Rev peptide-RRE RNA binding, FRET; inhibition, % at 8 µM; actives 0.79% (n = 97,000); AID 704;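 active means inhibition above the screen-wide mean plus 3 SD, cut at about 35% in these data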
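System: Cy5-labelled duplex RRE RNA binding fluorescein-labelled HIV Rev peptide; Signal: fluorescein-to-Cy5 FRET, 480 nm excitation; Also added: labelled Rev peptide; Compound: one concentration, 8 µM nominal; Buffer or medium: HEPES pH 7.5 salt buffer with EDTA; Read-out: % inhibition of FRET ratio versus controls; Schedule: 5 min preincubation and 15 min binding, 25 °C.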
Plk1 PBD FP: Plk1 (human) PBD binding inhibition; inhibition, %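 (tested at about 20 µM)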; Plk1 PBD phosphopeptide binding, fluorescence polarization; actives 0.13% (n = 97,000); AID 693; in the data active means inhibition above about 34%, passing the limit was not always enough
PTK2B oligo ant: antagonists of human Pyk2 oligomerization. Q14289. Q293 cells, Pyk2 FERM NanoBiT luminescence; active compounds read low. z-score (the deposit names both 25 µM and 10 µM). actives 0.83% (n = 99,000);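 active means Z-score of -3 or lower, scaled per plate to the spread of control and sample wells; inactive means z-score above -3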;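 further: negative z-score means lost luminescence so less FERM oligomerization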
Cav3 T inh: human Cav3.2 channel inhibition, primary screen. O95180. Cav3.2-expressing cells, Fluo-4 calcium fluorescence FDSS; active compounds read low. B-score at 10 µM. actives 4% (n = 100,000). AID 449739;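 active means single-dose well whose peak fluorescence ratio is a statistical outlier from its plate by either plate-standardised score or position-corrected B-score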
PLK1 inh: PLK1 (human) kinase inhibition | P53350 | recombinant PLK1 kinase, TR-FRET peptide phosphorylation | inhibition, % at 10 µM | actives 0.53% (n = 97,000);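 active means inhibition of 50% or more in the single-concentration screen; inactive means inhibition below 50%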
Hits are given with their value; . = inactive; / = no result given; [ ] = another dose, or the depositor's remark. Compounds with a hit are over-represented: about 5.8% of the library has one in this group of screens.

SMILES | FAK blocker | Rev-RRE block | Plk1 PBD FP | PTK2B oligo ant | Cav3 T inh | PLK1 inh
Cc1onc(-c2ccccc2)c1C(=O)Nc1sc2c(c1C#N)CCC(C)C2 (stereo unspecified) | . | . | . | . | . | .
COc1ccc(CNCC(O)(c2ccc(Cl)cc2)c2ccc(Cl)cc2)cc1 | . | . | . | . | . | .
O=C(CC(C(=O)N1CCc2ccccc21)n1ccnc1)N1CCc2ccccc2C1 (stereo unspecified) | . | 60 | . | . | / | .
Cc1nn(C(C)(C)C)c(OC(=O)c2ccc3c(c2)OCO3)c1Sc1ccccc1 | . | . | . | . | -4.9 | .
COc1ccc2nc(SCC(=O)/C(C#N)=C(\C)N)[nH]c2c1 | . | . | . | . | . | .
CON(C)c1nc(OCCNC(=O)OCc2ccc(Cl)cc2Cl)nc(N(C)C)n1 | . | . | . | . | . | .
COc1ccc(OC)c2[nH]c(=O)c(CCNC(=O)c3ccc(Br)o3)cc12 | . | . | . | . | . | .
O=C(Oc1ccc2c(c1)OCO2)c1ccc(F)cc1Cl | . | . | . | . | . | .
O=C(NCc1ccc2c(c1)OCO2)c1ccc(CN2CCc3ccccc3C2)cc1 | . | . | . | . | -5.3 | .
COc1cccc(OC)c1C(=O)OCC(=O)Nc1ccc(OC(F)(F)F)cc1 | . | . | . | . | -4.82 | .
CCCOc1ccccc1N/C(=N/c1nc(C)cc(C)n1)NC(=O)COc1ccc(OC)cc1 | . | . | . | . | -5 | .
O=C(c1cnn2c(C(F)(F)F)cc(-c3cccs3)nc12)N1CCN(Cc2ccccc2)CC1 | . | . | . | . | . | .
CCN(CC)c1ccc2cc(-c3nnc(-c4ccncc4)o3)c(=O)oc2c1 | . | 142.7[fluorescence artefact?] | . | . | -4.02 | .
Cc1cccc(NC(=O)CN2C(=O)COc3ccc(Cl)cc32)c1C | . | . | . | / | -5.3 | .
CCCCn1c(SCC(=O)NCc2ccco2)nc2ccccc2c1=O | . | . | . | . | . | .
Cc1ccc2cc(CN(Cc3ccco3)C(=O)c3ccccc3)c(=O)[nH]c2c1C | . | . | . | . | . | .
Cc1nn(C(C)(C)C)c(OC(=O)c2cccs2)c1Sc1ccccc1 | . | . | . | . | -5.2 | .
CC(=O)Nc1ccc(S(=O)(=O)N2CCSC2c2ccc(C)cc2)cc1 (stereo unspecified) | . | . | . | . | -4.24 | .
COc1ccc(/C=N/NC(=O)c2cccc([N+](=O)[O-])c2)cc1OC(=O)c1ccc(C)cc1 | . | . | . | . | -5.44 | .
Cc1ccc(S(=O)(=O)N2CCOCC2)cc1C(=O)N1c2ccccc2Sc2ccccc21 | . | . | . | . | -4.18 | .
CCC(=O)N1CCN(c2ccc(Cl)cc2NC(=O)Cc2ccccc2)CC1 | . | . | . | . | -6.04 | .
COc1ccc(S(=O)(=O)N(CCc2ccccc2)CC(=O)O)cc1C | . | . | . | . | . | .
CCOC(=O)c1c(NC(=O)CSc2nnc(-c3cccnc3)n2Cc2ccco2)sc(C)c1C | . | . | . | . | . | .
CCN(CC)C(=O)C(Sc1ccccc1)c1ccccc1 (stereo unspecified) | . | . | . | . | . | .
C=C(C)COc1ccc(-c2[nH]ncc2-c2ccccc2OC)c(O)c1 | . | . | . | . | . | .
SMILES | FAK blocker | Rev-RRE block | Plk1 PBD FP | PTK2B oligo ant | Cav3 T inh | PLK1 inh
c1ccc(-c2noc(-c3ccc4ccccc4c3)n2)nc1 | / | / | / | . | . | /
O=S(=O)(c1ccccc1Cl)N1CCCC(c2nc(-c3cccnc3)no2)C1 (stereo unspecified) | . | . | . | . | . | .
CCOc1ccccc1CNC(=O)C1CCN(C(=O)c2sccc2-n2cccc2)CC1 | . | . | . | . | . | .
CCOc1ccc(-c2[nH]ncc2Oc2ccccc2OCC)c(O)c1 | . | . | . | . | . | .
CN(C)c1ccc(-c2nn3c(C4CCCCC4)nnc3s2)cc1 | . | . | . | -3.6 | . | .
NS(=O)(=O)c1ccc(CCNC(=O)c2cccnc2)cc1 | . | . | . | . | . | .
COc1ccccc1-c1c(C(F)(F)F)oc2cc(OC(=O)c3cccc([N+](=O)[O-])c3C)ccc2c1=O | . | . | . | . | . | .
Cc1ccc([N+](=O)[O-])cc1N=C(c1cccc(Br)c1)N1CCOCC1 | . | . | . | . | -4.1 | .
O=C(Nc1cccnc1)c1ccc2c(c1)C(=O)N(Cc1cccnc1)C2=O | . | . | . | . | . | .
COc1ccc(CC(=O)OCC(=O)NC(=O)NC23CC4CC(CC(C4)C2)C3)cc1 | . | . | . | . | -8.02 | .
O=c1cc(-c2ccccc2)nc2nc(SCc3ccccc3)[nH]n12 | . | . | . | . | -4.55 | .
COc1cccc(CNc2cc(CSc3ccc(Cl)cc3)nc(C)n2)c1 | . | . | . | . | -8.23 | .
CCCc1nc(SCC(=O)N2CCC(Cc3ccccc3)CC2)c2c(=O)n(C)c(=O)n(C)c2n1 | . | . | . | / | . | .
Cc1cc(N2CCC(C)CC2)nc2cccc(O)c12 | . | . | . | / | . | 62.7
Cc1ccc(C2=NN3C(C(=O)c4ccccc4)Oc4ccccc4C3C2)cc1 (stereo unspecified) | . | . | . | . | -7.3 | .
COc1ccc(S(=O)(=O)N(Cc2ccccc2)Cc2nc(-c3ccccc3)no2)cc1 | . | . | . | . | -5.52 | .
O=C(c1cc2nc(-c3cccs3)cc(C(F)(F)F)n2n1)N1CCCc2ccccc21 | . | . | . | . | -4.81 | .
COc1ccc(N2CCN(c3nc4ccccc4nc3NS(=O)(=O)c3ccccc3)CC2)cc1 | . | . | . | . | -4.2 | .
Cc1cc(S(=O)(=O)N2CCN(c3ccccc3C)CC2)ccc1F | . | . | . | -3.59 | . | .
Cc1cc(C(=O)Nc2nc3c(s2)CCCC3)no1 | . | . | . | . | . | .
O=C(CCSc1nc(-c2ccco2)cc(C(F)(F)F)n1)Nc1ccc2c(c1)OCO2 | . | . | . | . | -5.74 | .
C[C@@H](NC(=O)c1coc(=O)c(Br)c1)c1ccccc1 | . | . | . | . | . | .
C=CCc1cccc(C2Nc3ccccc3C(=O)N2O)c1O (stereo unspecified) | . | . | . | . | -9.8 | .
CC(c1ccco1)N(C(=O)CSc1ccc(Br)cc1)c1ccccn1 (stereo unspecified) | . | . | . | . | -4.54 | .
Cc1cc(NC(=O)CCCSc2nc(-c3ccco3)cc(C(F)(F)F)n2)n(-c2ccccc2)n1 | . | . | . | . | -4.3 | .
O=C(NCc1ccco1)c1ccc2c(=O)n(Cc3ccco3)c(SCC(=O)N3CCCC3)nc2c1 | . | . | . | . | . | .
COc1cccc(-n2c(CN3CCN(c4ccccc4)CC3)nc3ccc([N+](=O)[O-])cc3c2=O)c1 | / | / | / | . | / | /
CC1(C)OC(=O)N(c2ccccc2)C12C=Cc1cc(Br)ccc1O2 (stereo unspecified) | . | . | . | . | -6.2 | .
COc1ccc(/C=C(\C#N)c2nc3ccc(C)cc3[nH]2)cc1Oc1ccc(C(F)(F)F)cc1[N+](=O)[O-] | . | . | . | / | / | .
Clc1cccc(Cl)c1Cn1c(-c2cccnc2Cl)nc2ccccc21 | . | . | . | . | . | .
